Data as given in ChEMBL document CHEMBL4145681, “Discovery of Novel Aminotetralines and Aminochromanes as Selective and Competitive Glycine Transporter 1 (GlyT1) Inhibitors” (J Med Chem, 2018).

Columns and labels:
[1] = target: T1, Sodium- and chloride-dependent glycine transporter 1 (Homo sapiens, UniProt P48067); assay: Displacement of [3H]N-Methyl-SSR504734 from human GlyT1c expressed in cell membranes incubated for 1 hr by liquid scintillation spectrometry
T1 sequence (P48067 whole entry): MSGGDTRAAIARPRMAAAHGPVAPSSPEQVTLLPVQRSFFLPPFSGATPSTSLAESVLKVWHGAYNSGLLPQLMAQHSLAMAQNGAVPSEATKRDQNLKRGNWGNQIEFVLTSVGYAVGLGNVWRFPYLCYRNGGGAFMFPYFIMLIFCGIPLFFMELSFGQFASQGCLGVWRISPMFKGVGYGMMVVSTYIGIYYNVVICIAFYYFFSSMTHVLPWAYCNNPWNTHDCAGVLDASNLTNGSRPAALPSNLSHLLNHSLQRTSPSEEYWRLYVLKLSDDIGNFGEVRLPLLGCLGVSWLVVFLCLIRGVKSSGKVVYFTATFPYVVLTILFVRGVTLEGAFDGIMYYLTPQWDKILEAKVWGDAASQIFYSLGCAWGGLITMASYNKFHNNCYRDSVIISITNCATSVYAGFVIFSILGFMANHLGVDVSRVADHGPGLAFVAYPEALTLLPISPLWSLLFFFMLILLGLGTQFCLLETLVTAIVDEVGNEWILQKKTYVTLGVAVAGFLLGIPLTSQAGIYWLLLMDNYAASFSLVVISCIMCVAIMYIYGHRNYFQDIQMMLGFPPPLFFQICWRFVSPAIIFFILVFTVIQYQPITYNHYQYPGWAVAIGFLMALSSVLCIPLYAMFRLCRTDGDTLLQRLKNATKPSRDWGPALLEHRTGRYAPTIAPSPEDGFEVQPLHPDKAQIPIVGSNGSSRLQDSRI

[2] = Clearance in rat liver microsomes at 0.5 uM incubated up to 30 mins in presence of NADPH by LC-MS/MS method; assay type: ADME, microsome; conditions: read-out: CLH
[3] = Clearance in human liver microsomes at 0.5 uM incubated up to 30 mins in presence of NADPH by LC-MS/MS method; assay type: ADME, microsome; conditions: read-out: CLH
Mus musculus = assay: In-vivo binding affinity to GlyT1 in mouse assessed as target occupancy in forebrains dosed intraperitoneally using [3H]N-methyl-SSR504734 as radioligand after 1 hr by liquid scintillation counting method; assay type: functional; conditions: ip
Summary of the method: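 Mice dosed i.p. at several doses; forebrain homogenates then tested ex vivo for binding of a GlyT1 radioligand to give target occupancy, with ED50 for 50% occupancy estimated across the dose range.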

[4] = fCmax in Sprague-Dawley rat brain at 2 mg/kg, ip measured after 8 to 24 hrs by LC-MS/MS method; assay type: ADME, organism-based; conditions: in vivo
[5] = Efflux ratio in MDCK2-MDR1 cells at 1 uM incubated fro 1 hr by LC-MS/MS method; assay type: ADME, cell-based, Canis lupus familiaris; conditions: dog, MDCK-MDR1

| SMILES | Ki [1] [nM] | microsomal CLint at 0.5 µM [2] [µL/min/mg] | microsomal CLint at 0.5 µM [3] [µL/min/mg] | ED50 (Mus musculus) [mg/kg] | fCmax [4] [nM] | efflux ratio at 1 h, 1 µM [5] |
| --- | --- | --- | --- | --- | --- | --- |
| Cn1cnc(S(=O)(=O)NCCOc2ccc3c(c2)[C@@H](Cc2cccc(C(F)(F)F)c2)[C@@H](N)CC3)c1 (relative stereo) | 0.8 | – | – | – | – | – |
| Cn1cnc(S(=O)(=O)NCCOc2ccc3c(c2)[C@@H](Cc2ccc(Cl)c(Cl)c2)[C@@H](N)CC3)c1 (relative stereo) | 2.6 | 10 | 36 | > 20 | – | – |
| Cn1cc(S(=O)(=O)NCCOc2ccc3c(c2)[C@@H](Cc2ccc(Cl)c(Cl)c2)[C@@H](N)CC3)cn1 (relative stereo) | 1.2 | 49 | 44 | > 20 | 0.2 | – |
| Cn1cnc(S(=O)(=O)NCCOc2ccc3c(c2)[C@@H](Cc2ccccc2Cl)[C@@H](N)CC3)c1 (relative stereo) | 75 | – | – | – | – | – |
| Cn1cnc(S(=O)(=O)NCCOc2ccc3c(c2)[C@@H](Cc2cc(F)cc(Cl)c2)[C@@H](N)CC3)c1 (relative stereo) | 1.2 | – | – | – | – | – |
| Cn1cnc(S(=O)(=O)NCCOc2ccc3c(c2)[C@@H](Cc2ccccc2)[C@@H](N2CCC2)CO3)c1 | 3.3 | 37 | 277 | – | – | 3.5 |
| Cn1cnc(S(=O)(=O)NCCOc2ccc3c(c2)[C@@H](Cc2ccc(Cl)cc2)[C@@H](N)CC3)c1 (relative stereo) | 1.1 | – | – | – | – | – |
| CCCS(=O)(=O)NC1CN(c2ccc3c(c2)[C@@H](Cc2ccccc2)[C@@H](N2CCC2)CO3)C1 (relative stereo) | 44 | 66 | < 23 | – | – | 0.9 |
| Cn1cnc(S(=O)(=O)NCCOc2ccc3c(c2)[C@@H](Cc2ccccc2)[C@@H](NCC(F)(F)F)CC3)c1 (relative stereo) | 69 | 125 | 69 | – | – | 1.4 |
| CCCS(=O)(=O)NCc1ccc2c(c1)[C@@H](Cc1ccccc1)[C@@H](N1CCC1)CC2 (relative stereo) | – | 302 | 122 | – | – | – |
| CS(=O)(=O)NCCOc1ccc2c(c1)[C@@H](Cc1ccc(Cl)c(Cl)c1)[C@@H](N)CC2 (relative stereo) | 141 | 39 | 25 | – | – | – |
| N[C@H]1CCc2ccc(OCCNS(=O)(=O)c3cccs3)cc2[C@H]1Cc1ccc(Cl)c(Cl)c1 (relative stereo) | 163 | 95 | 99 | – | – | – |
| N[C@H]1CCc2ccc(OCCNS(=O)(=O)C3CCC3)cc2[C@H]1Cc1ccc(Cl)c(Cl)c1 (relative stereo) | 32 | 49 | 55 | – | – | – |
| CCCS(=O)(=O)NCc1ccc2c(c1)[C@@H](Cc1ccccc1)[C@@H](NC)CC2 (relative stereo) | – | – | – | 2 | – | – |
| Cn1cnc(S(=O)(=O)NCCOc2ccc3c(c2)[C@@H](Cc2ccccc2)[C@@H](N)CC3)c1 (relative stereo) | 3.6 | – | – | – | – | – |
| N[C@H]1CCc2ccc(OCCNS(=O)(=O)c3ccccc3)cc2[C@H]1Cc1ccc(Cl)c(Cl)c1 | 660 | 40 | 78 | – | – | – |
| CCCCS(=O)(=O)NCCOc1ccc2c(c1)[C@@H](Cc1ccc(Cl)c(Cl)c1)[C@@H](N)CC2 (relative stereo) | 136 | 35 | 173 | – | – | – |
| Cn1cnc(S(=O)(=O)NCCOc2ccc3c(c2)[C@@H](Cc2cccc(Cl)c2)[C@@H](N)CC3)c1 (relative stereo) | 1.5 | – | – | 15 | – | – |
| O=S(=O)(CC1CC1)NCCOc1ccc2c(c1)[C@@H](Cc1ccccc1)[C@@H](N1CCC1)CO2 (relative stereo) | 940 | 239 | 940 | – | – | – |
| N[C@H]1CCc2ccc(OCCNS(=O)(=O)CC3CC3)cc2[C@H]1Cc1ccc(Cl)c(Cl)c1 (relative stereo) | 5.7 | 25 | 92 | 14 | – | – |
